Structures are written as SMILES.

The subject of series [1] is Pseudomonas aeruginosa. In words: Antimicrobial activity against Pseudomonas aeruginosa OC 4351 infected in immunocompromized SKH1 mouse assessed as log change in bacterial colony forming unit at 100 mg/kg/day, sc. Format: functional. To be noted: route subcutaneous. In short, it runs like this:
(§1)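 Female SKH1 hairless mice made neutropenic with ip cyclophosphamide (150 mg/kg 5 days and 100 mg/kg 1 day before infection). 0.2 ml s.c. Cytodex bead (0.1% vol/vol) inoculum in BHI: OC 4351 left flank, OC 4354 right flank. Drug s.c. at 1, 3, 25, 27 h postinfection. Killed at 48 h; skin homogenised in saline, plated on TSA 18 h 37°C; Δlog CFU/g versus inoculum. 5 mice/dose, run twice.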

For series [2], the system named is Pseudomonas aeruginosa. In words: Antimicrobial activity against Pseudomonas aeruginosa OC 4354 infected in immunocompromized SKH1 mouse assessed as log change in bacterial colony forming unit at 6.2 mg/kg/day, sc. Format: functional. To be noted: route subcutaneous. In short, it runs like this: as §1
Series [3] has as its system Plasma. In words: fAUC (0-infinity) in immunocompromized SKH1 mouse plasma at 50 mg/kg, sc. Type of series: ADME, organism-based. Also noted: dose 50 mg/kg, route subcutaneous. To be noted: in vivo. The procedure, abridged:
(§2)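 Female SKH1 hairless mice, immunocompetent or cyclophosphamide-neutropenic, infected s.c. with MRSA OC 8525 or P. aeruginosa OC 4354 on the Cytodex beads (left flank), sterile beads on the right. Single dose 24 h later: s.c. at the nape, or linezolid 50 mg/kg oral. Plasma and skin (DMSO homogenate) sampled over time, HPLC with diode array.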

Series [4] relates to Pseudomonas aeruginosa. In words: Antimicrobial activity against Pseudomonas aeruginosa OC 4351 infected in immunocompromized SKH1 mouse assessed as log change in bacterial colony forming unit at 1.6 mg/kg/day, sc. Format: functional. To be noted: route subcutaneous. The procedure, abridged:
as §1

Series [5] concerns Pseudomonas aeruginosa. In words: Antimicrobial activity against Pseudomonas aeruginosa OC 4354 assessed as inhibition of growth by broth microdilution method. Format: functional. Background: Broth dilution looks for growth in wells or tubes with falling amounts of substance.
Series [6] in a line: Tmax in immunocompromized SKH1 mouse plasma at 50 mg/kg, sc. Format: ADME, organism-based. Also on record: dose 50 mg/kg, route subcutaneous. The procedure, abridged:
as §2

The test system of series [7] is Pseudomonas aeruginosa. In words: Antimicrobial activity against Pseudomonas aeruginosa OC 4354 infected in immunocompromized SKH1 mouse assessed as log change in bacterial colony forming unit at 25 mg/kg/day, sc. Format: functional. To be noted: route subcutaneous. The procedure, abridged:
as §1

For series [8], the system named is Plasma. In words: fCmax in immunocompromized SKH1 mouse plasma at 50 mg/kg, sc. Format: ADME, organism-based. Also on record: dose 50 mg/kg, route subcutaneous. To be noted: in vivo. The procedure, abridged:
as §2

In series [9] the test system is Pseudomonas aeruginosa. In words: Antimicrobial activity against Pseudomonas aeruginosa OC 4354 infected in immunocompromized SKH1 mouse assessed as log change in bacterial colony forming unit at 100 mg/kg/day, sc. Type of series: functional. To be noted: route subcutaneous. The procedure, abridged:
as §1

The test system of series [10] is Pseudomonas aeruginosa. In words: Antimicrobial activity against Pseudomonas aeruginosa OC 4351 assessed as inhibition of growth by broth microdilution method. Type of series: functional.
Series [11] deals with Pseudomonas aeruginosa. In words: Antimicrobial activity against Pseudomonas aeruginosa OC 4354 infected in immunocompromized SKH1 mouse assessed as log change in bacterial colony forming unit at 1.6 mg/kg/day, sc. To be noted: route subcutaneous. Type of series: functional. In short, it runs like this: as §1
For series [12], the system named is Pseudomonas aeruginosa. In words: Antimicrobial activity against Pseudomonas aeruginosa OC 4351 infected in immunocompromized SKH1 mouse assessed as log change in bacterial colony forming units at 25 mg/kg/day, sc. Type of series: functional. To be noted: route subcutaneous. In short, it runs like this: as §1
The subject of series [13] is Pseudomonas aeruginosa. In words: Antimicrobial activity against Pseudomonas aeruginosa OC 4351 infected in immunocompromized SKH1 mouse assessed as log change in bacterial colony forming unit at 25 mg/kg/day, sc. Type of series: functional. To be noted: route subcutaneous. In short, it runs like this: as §1
The nature of series [14]: Ratio of fAUC to MIC in Staphylococcus aureus OC 4172 infected sc dosed SKH1 mouse. Type of series: functional. In short, it runs like this: (§3)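 Free-drug plasma AUC, converted from μg·min/ml to μg·h/ml, divided by the MIC of the infecting S. aureus strain.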
A short description of series [15]: Protein binding in mouse plasma. Format: ADME, cell-free. To be noted: read-out: PPB (converted).
Series [16] has as its system Plasma. In words: fCmax in immunocompetent SKH1 mouse plasma at 50 mg/kg, po. Also on record: dose 50 mg/kg, route oral. To be noted: in vivo. Type of series: ADME, organism-based. In short, it runs like this: as §2
The test system of series [17] is Staphylococcus aureus. In words: Antimicrobial activity against methicillin-resistant Staphylococcus aureus OC 8525 infected immunocompetent SKH1 mouse assessed as lesion volume at 6.2 mg/kg/day, sc measured after 48 hrs postinfection (reference value: 1535 mm3). To be noted: route subcutaneous.
Series [18] is described as follows: Tmax in immunocompetent SKH1 mouse plasma at 50 mg/kg, po. Type of series: ADME, organism-based. Also noted: dose 50 mg/kg, route oral. In short, it runs like this: as §2
The nature of series [19]: Half life in immunocompetent SKH1 mouse plasma at 50 mg/kg, po. Type of series: ADME, organism-based. Also noted: dose 50 mg/kg, route oral. The procedure, abridged: as §2
Series [20] in a line: Ratio of fAUC to MIC in Staphylococcus aureus OC 8525 infected sc dosed SKH1 mouse. Format: functional. In short, it runs like this:
as §3

In series [21] the test system is Staphylococcus aureus. In words: Antimicrobial activity against methicillin-susceptible Staphylococcus aureus Smith OC 4172 infected immunocompetent SKH1 mouse assessed as lesion volume at 1.6 mg/kg/day, sc measured after 48 hrs postinfection (reference value: 1181 mm3). To be noted: route subcutaneous.
The test system of series [22] is Staphylococcus aureus. In words: Antimicrobial activity against methicillin-resistant Staphylococcus aureus OC 8525 infected immunocompetent SKH1 mouse assessed as lesion volume at 25 mg/kg/day, sc measured after 48 hrs postinfection (reference value: 1535 mm3). To be noted: route subcutaneous.
Series [23] has as its system Plasma. In words: fAUC (0-infinity) in immunocompetent SKH1 mouse plasma at 50 mg/kg, po. Type of series: ADME, organism-based. Also on record: dose 50 mg/kg, route oral. To be noted: in vivo. In short, it runs like this: as §2
Series [24] deals with Staphylococcus aureus. In words: Antimicrobial activity against methicillin-susceptible Staphylococcus aureus Smith OC 4172 infected immunocompetent SKH1 mouse assessed as lesion volume at 6.2 mg/kg/day, sc measured after 48 hrs postinfection (reference value: 1181 mm3). To be noted: route subcutaneous.
Series [25] relates to Staphylococcus aureus. In words: Antimicrobial activity against methicillin-resistant Staphylococcus aureus OC 8525 infected immunocompetent SKH1 mouse assessed as lesion volume at 100 mg/kg/day, sc measured after 48 hrs postinfection (reference value: 1535 mm3). To be noted: route subcutaneous.
The test system of series [26] is Staphylococcus aureus. In words: Antimicrobial activity against methicillin-resistant Staphylococcus aureus OC 8525 infected immunocompetent SKH1 mouse assessed as lesion volume at 1.6 mg/kg/day, sc measured after 48 hrs postinfection (reference value: 1535 mm3). To be noted: route subcutaneous.
Series [27] deals with Staphylococcus aureus. In words: Antimicrobial activity against methicillin-susceptible Staphylococcus aureus Smith OC 4172 infected immunocompetent SKH1 mouse assessed as lesion volume at 25 mg/kg/day, sc measured after 48 hrs postinfection (reference value: 1181 mm3). To be noted: route subcutaneous.
For series [28], the system named is Plasma. In words: fAUC (0-infinity) in immunocompetent SKH1 mouse plasma at 50 mg/kg, sc. Format: ADME, organism-based. Also on record: dose 50 mg/kg, route subcutaneous. To be noted: in vivo. In short, it runs like this:
as §2

The test system of series [29] is Plasma. In words: fCmax in immunocompetent SKH1 mouse plasma at 50 mg/kg, sc. Format: ADME, organism-based. Also noted: dose 50 mg/kg, route subcutaneous. To be noted: in vivo. The procedure, abridged:
as §2

Series [30] is described as follows: Half life in immunocompetent SKH1 mouse plasma at 50 mg/kg, sc. Also noted: dose 50 mg/kg, route subcutaneous. Type of series: ADME, organism-based.
In series [31] the test system is Staphylococcus aureus. In words: Antimicrobial activity against methicillin-susceptible Staphylococcus aureus Smith OC 4172 infected immunocompetent SKH1 mouse assessed as lesion volume at 100 mg/kg/day, sc measured after 48 hrs postinfection (reference value: 1181 mm3). To be noted: route subcutaneous.
Series [32] can be described thus: Tmax in immunocompetent SKH1 mouse plasma at 50 mg/kg, sc. Type of series: ADME, organism-based. Also noted: dose 50 mg/kg, route subcutaneous. The procedure, abridged: as §2

For `CO/N=C(\C(=O)N[C@@H]1C(=O)N2C(C(=O)[O-])=C(C[N+]3(C)CCCC3)CS[C@H]12)c1csc(N)n1`, the deltalog10CFU with Pseudomonas aeruginosa [1] is 1; with Pseudomonas aeruginosa [2], 2.9; with Pseudomonas aeruginosa [4] it was 2.1; in the series with Pseudomonas aeruginosa [7], 1.7; in the series with Pseudomonas aeruginosa [9] it was 1.7; in the series on Pseudomonas aeruginosa [11], 1.7. In addition, the values for the deltalog10CFU in the series with Pseudomonas aeruginosa [12] and with Pseudomonas aeruginosa [13] were 1.8 and 2.1, respectively. The same compound returned a fAUC in the series on Plasma [3] of 1790 µg·min/mL. The MIC worked out at 32 µg/mL with Pseudomonas aeruginosa [5] and 4 µg/mL in the series on Pseudomonas aeruginosa [10]. Further, in series [6], the Tmax was 7.5 min. Also, the fCmax in the series with Plasma [8] came out at 66 µg/mL.

Turning to `CC(=O)NC[C@H]1CN(c2ccc(N3CCOCC3)c(F)c2)C(=O)O1` [LINEZOLID], the fAUC/MIC is given as 898 in series [14] and 449 in series [20]. Besides, the fraction unbound in [15] was 0.68. The fCmax in the series with Plasma [16] was 14 µg/mL. Also, the Activity in the series with Staphylococcus aureus [17] came out at 1277 mm3; in the series with Staphylococcus aureus [21], 1407 mm3; with Staphylococcus aureus [22] it was 932 mm3; with Staphylococcus aureus [24], 1234 mm3; with Staphylococcus aureus [25] it was 858 mm3; with Staphylococcus aureus [26], 1644 mm3. In the series with Staphylococcus aureus [27], the Activity turned out to be 1018 mm3. The Tmax in series [18] was 30 min. The compound further came in with a half-life in series [19] of 102 min. In addition, the fAUC with Plasma [23] was found to be 1795 µg·min/mL.

Compound `CN[C@H](CC(C)C)C(=O)N[C@H]1C(=O)N[C@@H](CC(N)=O)C(=O)N[C@H]2C(=O)N[C@H]3C(=O)N[C@H](C(=O)N[C@H](C(=O)O)c4cc(O)cc(O)c4-c4cc3ccc4O)[C@H](O)c3ccc(c(Cl)c3)Oc3cc2cc(c3O[C@@H]2O[C@H](CO)[C@@H](O)[C@H](O)[C@H]2O[C@H]2C[C@](C)(N)[C@H](O)[C@H](C)O2)Oc2ccc(cc2Cl)[C@H]1O` [VANCOMYCIN] yielded a fAUC with Plasma [28] of 2070 µg·min/mL. The fAUC/MIC in series [14] and in [20] was 2070 in each case. Moreover, the fraction unbound in series [15] is 0.75. Moreover, in the series with Plasma [29], the fCmax was 40 µg/mL. Further, the Activity turned out to be 1392 mm3 in the series on Staphylococcus aureus [17]; 1386 mm3 with Staphylococcus aureus [21]; 927 mm3 in the series on Staphylococcus aureus [22]; 1211 mm3 in the series with Staphylococcus aureus [24]; 437 mm3 in the series on Staphylococcus aureus [31]; 606 mm3 in the series with Staphylococcus aureus [25]. The Activity with Staphylococcus aureus [26] is 1637 mm3; in the series on Staphylococcus aureus [27], 916 mm3. The compound further gave a half-life in series [30] of 22 min. Also, the Tmax in series [32] is 10 min.

By MIC is commonly meant the lowest concentration that inhibits growth of the organism. Broadly, the Tmax is the time from dosing to the highest level. The term half-life denotes the time in which the quantity being followed falls by half. Low readings indicate fast loss, high ones slow loss.

Values taken from ChEMBL document CHEMBL1212762, “In vivo activity of ceftobiprole in murine skin infections due to Staphylococcus aureus and Pseudomonas aeruginosa” (Antimicrob Agents Chemother, 2010).
